Test results: ChEMBL document CHEMBL4017501, “Paralog Specificity Determines Subcellular Distribution, Action Mechanism, and Anticancer Activity of TRAP1 Inhibitors” (J Med Chem, 2017)
Activity calls are given as the source filed them. No cut-off for these calls is given here.

How the values were obtained:
[1] = target: T1, Heat shock protein 75 kDa, mitochondrial (Homo sapiens) (UniProt Q12931); test: Inhibition of TRAP1 in human HeLa cells assessed as induction of mitochondrial ROS production after 6 hrs by Mito-Sox staining based flow cytometry; type: cell-based
T1 sequence (whole entry): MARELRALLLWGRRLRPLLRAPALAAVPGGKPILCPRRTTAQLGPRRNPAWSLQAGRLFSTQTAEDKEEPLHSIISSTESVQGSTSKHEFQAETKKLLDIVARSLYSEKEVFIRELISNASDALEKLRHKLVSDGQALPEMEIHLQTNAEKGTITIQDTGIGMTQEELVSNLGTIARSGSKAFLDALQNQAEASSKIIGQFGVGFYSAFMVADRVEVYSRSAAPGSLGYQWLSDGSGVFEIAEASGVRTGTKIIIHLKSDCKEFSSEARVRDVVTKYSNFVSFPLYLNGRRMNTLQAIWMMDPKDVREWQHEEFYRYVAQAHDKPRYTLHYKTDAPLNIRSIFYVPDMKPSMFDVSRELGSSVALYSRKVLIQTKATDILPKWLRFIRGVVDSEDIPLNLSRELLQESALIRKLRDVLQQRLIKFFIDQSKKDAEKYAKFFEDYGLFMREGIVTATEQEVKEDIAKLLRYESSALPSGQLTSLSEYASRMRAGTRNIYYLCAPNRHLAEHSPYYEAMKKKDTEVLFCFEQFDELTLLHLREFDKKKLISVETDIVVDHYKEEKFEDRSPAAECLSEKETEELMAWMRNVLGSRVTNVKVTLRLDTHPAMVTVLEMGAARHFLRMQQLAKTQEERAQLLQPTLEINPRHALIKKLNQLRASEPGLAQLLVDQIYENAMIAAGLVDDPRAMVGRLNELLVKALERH
Outline: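 HeLa cells given drug for 6 h, then stained with 200 nM Mito-SOX Red for 20 min at 37 °C. Cells washed with PBS, trypsinized, resuspended and analysed by flow cytometry for mitochondrial superoxide.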

[2] = target: T1, Heat shock protein 75 kDa, mitochondrial (Homo sapiens); test: Inhibition of TRAP1 in human HeLa cells assessed as cytochrome c release at 20 uM after 4 hrs by Western blot method; type: cell-based
Outline: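 HeLa cells treated at 20 μM for 4 h. Mitochondrial fractionation performed; cytoplasmic fraction probed for cytochrome c by Western blot.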

[3] = target: T2, Heat shock protein 75 kDa, mitochondrial (Homo sapiens, UniProt Q12931); test: Inhibition of FITC3-labeled PU-H71 binding to recombinant human N-terminal His6-tagged TRAP1 (60 to 561 residues) expressed in Escherichia coli BL21(DE3) after 24 hrs by fluorescence polarization assay
T2 sequence (Q12931 whole entry): T1 sequence (whole entry)
Outline: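 Recombinant TRAP1 (100 nM) incubated with 10 nM 1-FITC3 probe and varying inhibitor concentrations for 24 h at 4 °C. Buffer: PBS-type salts with 1 mM DTT, 2 mM MgCl2, 0.1 mg/mL BSA, 0.05% NP40, pH 7.3. Polarization (mP) scaled to maximum and minimum values; mean ± SEM of two independent experiments.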

[4] = target: Heat shock protein HSP 90-alpha (Homo sapiens, UniProt P07900); test: Inhibition of FITC3-labeled PU-H71 binding to recombinant HSP90alpha (unknown origin) after 24 hrs by fluorescence polarization assay
Heat shock protein HSP90 [5] = target: T3, Heat shock protein HSP90 (Homo sapiens, UniProt P07900+P08238); test: Inhibition of HSP90 in human HeLa cells assessed as induction of HSP70 protein expression at 10 uM after 6 hrs by Western blot method; type: cell-based
Hepatocyte = test: Cytotoxicity against mouse primary hepatocytes assessed as reduction in cell viability at 5 to 20 uM after 24 hrs by MTT assay; type: cell-based
Outline: (§1)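 Corneal cells kept in corneal medium; hepatocytes isolated from 8-week-old BALB/c mice and kept in M199/EBSS with 10% FBS. Cells given a range of drug concentrations for 24 h. MTT absorbance read at 595 nm and normalized to DMSO; two independent experiments in duplicate, mean ± SEM.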

[6] = Cytotoxicity against human corneal cells assessed as reduction in cell viability at 5 to 20 uM after 24 hrs by MTT assay; type: cell-based; outline: as §1
Heat shock protein HSP90 [7] = target: T3, Heat shock protein HSP90; test: Inhibition of HSP90 in human PC3 cells assessed as induction of HSP70 protein expression at 10 uM after 6 hrs by Western blot method; type: cell-based

COc1c(C)cnc(Cn2cnc3c(Cl)nc(N)nc32)c1C
inhibition [1]: inactive | inhibition [2]: inactive

Nc1nc(Cl)c2cc(C(=O)O)n(Cc3ccc4c(c3)OCO4)c2n1
IC50 [3]: 8.43 µM | IC50 [4]: > 10 µM

CO[C@H]1/C=C\C=C(/C)C(=O)NC2=CC(=O)C(NCCN(C)C)=C(C[C@@H](C)C[C@H](OC)[C@H](O)[C@@H](C)/C=C(\C)[C@@H]1OC(N)=O)C2=O [ALVESPIMYCIN]
inhibition (INH) (Heat shock protein HSP90 [5]): Active | Activity (Hepatocyte): Toxic | Activity [6]: Toxic | inhibition (INH) (Heat shock protein HSP90 [7]): Active

Nc1nc(Cl)c2cnc(Cc3ccc4c(c3)OCO4)n2n1
IC50 [3]: > 10 µM | IC50 [4]: > 10 µM
